Screening results from PubChem.
SENP6 block = SENP6 protease inhibition; Recombinant SENP6 catalytic domain, aminoluciferin luminescence; Q9GZR1; inhibition, % at 10 µM; 1.8% of 330,000 active;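 active means inhibition above about 50% at the single tested dose, limit read from the data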;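 further: plate controls were DMSO wells with enzyme for no effect and DMSO wells lacking enzyme for full effect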
SENP1 FRET inh = inhibitors of human SENP1 SUMO protease catalytic domain. Q9P0U3. recombinant SENP1 catalytic domain, CyPet-SUMO1-YPet FRET cleavage. inhibition, % at 10 µM. 0.21% of 360,000 active;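 active means inhibition at least 30% at 10 µM, raw YFP signal under a set limit, fluorescence ratio 0.5 to 1.5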;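 further: 0% = enzyme with DMSO and 100% = no enzyme wells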
Target sequence (Q9P0U3 419-644 limits assumed): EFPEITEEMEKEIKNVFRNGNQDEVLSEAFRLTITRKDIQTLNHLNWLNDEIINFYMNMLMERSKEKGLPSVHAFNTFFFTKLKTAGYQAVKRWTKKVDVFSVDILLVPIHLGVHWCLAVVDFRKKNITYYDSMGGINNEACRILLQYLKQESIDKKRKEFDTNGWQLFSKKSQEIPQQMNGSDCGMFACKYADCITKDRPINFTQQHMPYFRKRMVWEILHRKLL
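Assay system – human recombinant His6-tagged SENP1 catalytic domain enzyme · Input – SENP1 enzyme, 20 pM final · Buffer or medium – Tris pH 8 buffer plus EDTA, NaCl, BME, BSA, NP40, catalase · Schedule – 50 min reaction at room temperature · Technique – FRET read of cyan and yellow fluorescence · Control set – no-enzyme wells low, DMSO-plus-enzyme wells high control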
HSP90 inh = blocks HSP90-mediated luciferase refolding in reticulocyte lysate; Rabbit reticulocyte lysate, luciferase refolding luminescence, 3 h; inhibition, % at 5.6 µM; 0.91% of 290,000 active;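 active means inhibition above the screen-wide mean plus 3 SD, computed separately per campaign, cut at about 16% in these data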;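 further: 0% = DMSO wells and 100% = 60 µM geldanamycin wells; inhibitors lower the luminescence because luciferase stays unfolded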
SENP8 block-1 = inhibitors of human SENP8 protease; 1.2% of 330,000 active; AID 2540; Q96LD8; inhibition, % at 10 µM; purified SENP8, Z-RLRGG-aminoluciferin cleavage, luminescence; in the data active means inhibition above about 50%
Target sequence (Q96LD8 whole entry, looked up): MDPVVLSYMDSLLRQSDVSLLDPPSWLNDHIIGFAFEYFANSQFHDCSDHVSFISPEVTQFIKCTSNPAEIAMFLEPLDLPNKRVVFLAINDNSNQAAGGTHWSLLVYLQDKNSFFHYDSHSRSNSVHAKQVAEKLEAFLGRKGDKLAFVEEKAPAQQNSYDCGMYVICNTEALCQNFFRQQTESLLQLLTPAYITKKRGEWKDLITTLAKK
SENP8 block-2 = blocks human SENP8 cleavage of Nedd8 substrate. AID 602440. inhibition, % at 20 µM. recombinant SENP8, Nedd8 substrate fluorescence. Q96LD8. 0.64% of 360,000 active; in the data active means inhibition mostly above about 40%, no sharp cut-off; inactive means mostly below about 27%
SENP7 block = blocks the human protease SENP7 | recombinant SENP7, Z-RLRGG-aminoluciferin luminescence, 40 min | Q9BQF6 | 1.5% of 330,000 active | AID 434973 | inhibition, % at 5 µM;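 active means inhibition above about 50% at the single test dose, limit read from the data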;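 further: plate controls were DMSO with enzyme for no effect and no enzyme buffer wells for full effect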
SENP8 conf-1 = human SENP8 inhibition, confirmed | shares compounds with SENP7 block | Recombinant SENP8, Z-RLRGG-aminoluciferin luminescence, 60 min | inhibition, % at 12.5 µM | 40% of 6,200 active | AID 488912;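 active means mean inhibition across replicates above about 50%, limit read from the data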
SENP6 conf = confirmation of human SENP6 protease inhibitors; 58% of 6,200 active; inhibition, % at 12.5 µM; shares compounds with SENP7 block; AID 488915; recombinant SENP6, Z-RLRGG-aminoluciferin luminescence
SENP7 conf = confirmation of human SENP7 protease inhibitors; shares compounds with SENP7 block; recombinant SENP7, Z-RLRGG-aminoluciferin luminescence, 40 min; inhibition, % at 12.5 µM; 69% of 6,200 active
Casp3 select = inhibits human caspase-3 in SENP selectivity test; shares compounds with SENP7 block; purified caspase-3, Z-DEVD-aminoluciferin luminescence, 60 min; inhibition, % at 12.5 µM; 60% of 6,200 active; AID 488918;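 active means mean inhibition above about 50%, limit read from the data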;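 further: plate controls were enzyme with DMSO for no effect and wells without caspase-3 for full effect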
Target sequence (P42574 28-227 limits assumed): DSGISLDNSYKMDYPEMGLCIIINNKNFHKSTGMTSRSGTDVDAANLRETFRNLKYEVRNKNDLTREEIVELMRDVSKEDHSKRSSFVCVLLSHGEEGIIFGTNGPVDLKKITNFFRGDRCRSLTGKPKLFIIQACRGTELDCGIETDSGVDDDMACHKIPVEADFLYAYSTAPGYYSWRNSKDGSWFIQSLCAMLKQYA
SENP luc ctr = luminescence interference (SENP counter-screen) | shares compounds with SENP7 block | Pre-incubated SENP8/Z-RLRGG-aminoluciferin, luciferase luminescence interference | inhibition, % at 12.5 µM | 39% of 6,200 active;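 active means mean inhibition above about 50% when retested at one dose, limit read from the data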;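 further: plate controls were DMSO wells with completed reaction for no effect and substrate without enzyme for full effect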
SENP8 conf-2 = SENP8 (human) inhibition, single concentration confirmation | purified SENP8, Nedd8-AMC/pro-Nedd8 cleavage fluorescence, 30 min | 15% of 1,400 active | shares compounds with SENP8 block-2 | AID 624319 | inhibition, % at 25 µM; in the data active means inhibition mostly above about 39%, no sharp cut-off; inactive means mostly below about 34%
* hit, by the source's call; / = no result given. An excerpt weighted towards active compounds, which were near 2.9% of everything screened.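 How the source made its calls, unless noted: active means mean inhibition above about 50% in the one-dose retest (limit read from the data); inactive means the rest.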

SMILES	SENP6 block	SENP1 FRET inh	HSP90 inh	SENP8 block-1	SENP8 block-2	SENP7 block	SENP8 conf-1	SENP6 conf	SENP7 conf	Casp3 select	SENP luc ctr	SENP8 conf-2
COc1ccc(-c2coc3c(C(=O)NCc4cccs4)cccc23)c(C)c1	/	-3.2	/	/	-5.6	/	/	/	/	/	/	/
Cc1cc2ncn(S(=O)(=O)c3ccc(S(N)(=O)=O)cc3)c2cc1C	/	-2.1	/	/	4.6	/	/	/	/	/	/	/
CNC(=O)c1cc(C(=O)c2ccc(F)cc2C(F)(F)F)c[nH]1	-5.5	0.1	-1.4	-1.0	13.6	5.2	/	/	/	/	/	/
O=C(NC1CCCC1)C1CCN(C(=O)c2cccc(Cl)c2)CC1	6.5	-2.5	3.0	1.6	11.4	8.7	/	/	/	/	/	/
O=C1C2=C(c3ccccc31)[N+](=O)[C@@H]1CCCC[C@@H]1N2[O-]	81.2*	2.7	0.2	48.5	74.3*	57.1*	14.2	56.0*	25.2	15.1	5.2	74.3*
CC1(C(=O)NS(=O)(=O)c2ccc(Cl)cc2)CCN1C(=O)CCc1ccccc1 (stereo not drawn)	/	1.0	/	/	7.8	/	/	/	/	/	/	/
C/C(=N\N=C(/N)c1nonc1N)c1ccc2c(c1)OCO2	84.3*	5.3	4.8	82.3*	43.2*	91.7*	87.9*	88.4*	99.7*	91.4*	27.5	14.8
Cc1cccc(CC2CC(=O)N(c3nc4ccccc4s3)C2=O)c1 (stereo not drawn)	6.5	1.8	-1.6	-4.4	9.0	-1.2	/	/	/	/	/	/
COc1ccccc1C(CNC(=O)c1cccc(S(=O)(=O)NCc2ccccc2)c1)N(C)C (stereo not drawn)	-2.0	-0.7	/	-14.0	12.3	15.0	/	/	/	/	/	/
O=C(NC1CCN(Cc2ccccc2)CC1)c1cc(S(=O)(=O)Nc2ccc(F)cc2)ccc1Cl	4.7	-1.7	/	1.9	13.2	1.5	/	/	/	/	/	/
CC1CCN(c2ccc(NC(=O)c3ccc([N+](=O)[O-])o3)cc2)CC1	74.9*	1.4	/	44.8	55.2*	78.4*	-22.6	-3.1	6.0	11.0	-3.2	-1.0
Cc1cc(Cl)c2oc(C(=O)N3CCCCC3CCN3CCCC3=O)c(C)c2c1 (stereo not drawn)	-24.0	1.2	0.1	-4.8	7.0	2.0	/	/	/	/	/	/
COc1cc(NC(C)CCCN)c2ncccc2c1 (stereo not drawn)	63.9*	-2.1	/	48.8	46.7*	84.0*	43.6	68.7*	29.5	96.6*	0.8	81.0*
N#Cc1ccc(-c2c(-c3ccccc3)ncc3cc(F)ccc23)cc1	29.2	-2.2	/	26.1	-106.9	0.3	/	/	/	/	/	/
NC(=S)NNc1cccc2cccnc12	91.4*	3.7	5.9	48.8	51.4*	38.1	-2.9	11.6	-4.8	8.0	3.8	65.8*
CC1=CC(=C(C#N)c2nc3ccccc3s2)C=C(C)N1c1ccc(F)cc1	53.7*	-25.3	-3.0	-6.5	84.6*	1.1	11.9	14.9	8.8	4.7	4.0	26.1
O=C(O)c1cc(Cl)c(Cl)cc1C(=O)Nc1cccc2cccnc12	44.4	0.9	-1.7	11.0	61.0*	69.0*	-24.4	-13.6	-3.3	-5.6	-5.9	9.3
O=C(Nc1ccc(NC(=O)C2CC2)nc1)c1cnccn1	-14.6	1.8	-1.3	2.9	7.8	5.4	/	/	/	/	/	/
O=C(CCc1ccccc1)NNc1cc(N2CCCCC2)nc(N2CCCCC2)n1	35.3	-25.2	0.9	3.6	46.9*	58.5*	0.3	15.8	-1.9	-4.0	-4.2	51.4*
O=C(Nc1ccc(N2CCCCC2)cc1)c1ccc([N+](=O)[O-])o1	87.3*	1.9	5.2	74.2*	37.7*	93.1*	10.0	89.6*	100.1*	85.0*	20.2	17.4
CC(C)(C)c1ccc(C(=O)NNc2cc(N3CCCCC3)nc(N3CCCCC3)n2)cc1	85.7*	-39.7	-1.0	16.6	48.3*	74.1*	12.8	27.5	9.3	2.4	3.6	79.2*
CC(=O)OCCCNc1cc(SCc2ccco2)c2nonc2c1[N+](=O)[O-]	63.1*	-10.5	0.5	60.4*	49.7*	33.7	10.0	12.2	-5.2	4.9	-9.3	17.4
Cc1ccc(-c2[nH]ncc2C(=O)c2ccccc2C)c(O)c1	-4.5	-0.5	1.1	4.3	11.8	-2.8	/	/	/	/	/	/
CCCCNC(=O)C1(C)CCN1C(=O)c1cc(-c2ccccc2)cs1 (stereo not drawn)	/	1.7	/	/	28.4	/	/	/	/	/	/	/
O=C1Cc2ccccc2C(=O)N1OCc1ccc(Cl)cc1	70.6*	-5.3	3.6	28.5	91.7*	52.2*	11.5	28.4	17.0	15.2	4.5	64.0*
SMILES	SENP6 block	SENP1 FRET inh	HSP90 inh	SENP8 block-1	SENP8 block-2	SENP7 block	SENP8 conf-1	SENP6 conf	SENP7 conf	Casp3 select	SENP luc ctr	SENP8 conf-2
O=C(c1cc(S(=O)(=O)NCc2ccco2)ccc1Br)N1CCOCC1	-3.0	2.2	/	4.2	-2.1	-0.3	/	/	/	/	/	/
COc1ccc(Nc2ccc(OC)cc2)cc1	54.0*	-1.1	6.1	24.1	95.7*	10.6	-5.8	-10.4	6.7	10.4	11.4	14.4
O=C(Cc1ccccc1)c1nc2ccccc2s1	68.8*	-2.8	1.2	54.2*	47.9*	39.3	0.0	63.8*	86.6*	61.6*	43.2	67.5*
CN(C)c1cc(N/N=C\c2ccccc2)nc(N(C)C)n1	76.5*	1.0	3.8	34.3	51.2*	71.4*	61.2*	76.2*	35.7	-2.8	0.9	69.3*
CC(C)(C)OC(=O)N1CCC[C@H]1C(=O)N/N=C/c1ccc2nccnc2c1	-16.0	1.2	0.4	-5.3	-16.3	1.1	/	/	/	/	/	/
O=C(N/N=C/c1ccncc1)c1cccc(N/N=C/c2ccncc2)c1	0.1	0.8	11.1	-12.5	1.7	-0.6	/	/	/	/	/	/
N#CC1=C2SCN(Cc3ccccc3)CN2C(=O)CC1c1cccs1 (stereo not drawn)	74.5*	-10.3	0.6	71.5*	68.8*	40.3	-25.7	4.6	-2.8	-5.2	-3.7	9.0
O=[N+]([O-])c1cc([N+](=O)[O-])c2nonc2c1Nc1ccc(O)cc1	57.9*	-13.9	-0.3	-1.3	79.2*	18.5	-4.0	2.0	-4.9	3.5	21.2	22.3
Cc1nc(NNC(=O)c2ccc([N+](=O)[O-])cc2)cc(-c2ccccc2)n1	-12.5	3.8	7.3	1.7	16.7	0.0	/	/	/	/	/	/
O=C1OC(Nc2cc(Br)cc3cccnc23)c2ccccc21 (stereo not drawn)	94.0*	0.0	16.6*	-3.9	41.0*	92.0*	15.9	62.7*	51.3*	16.1	12.6	-14.3
